Test results taken from ChEMBL document CHEMBL1133857, “Beta 3 agonists. Part 1: evolution from inception to BMS-194449” (Bioorg Med Chem Lett, 2001).

Key:
[1] = target: Beta-2 adrenergic receptor and beta-3 adrenergic receptor (Homo sapiens) (UniProt P07550+P13945); experiment: Selectivity as the ratio of Ki of beta-2 adrenergic receptor to the Ki of beta-3 adrenergic receptor.; format: protein assay
How it was run: (§1)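 Ki at human β1, β2 and β3 adrenergic receptors measured by binding to membranes prepared from CHO cells transfected with each human receptor. Selectivity is expressed as the ratio of β1 or β2 Ki to β3 Ki.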

[2] = target: T1, Beta-3 adrenergic receptor (Homo sapiens, UniProt P13945); experiment: Human beta-3 adrenergic receptor agonist activity by measurement of cAMP accumulation levels in CHO membranes expressing human beta-3 receptor.; format: functional, cell membranes
How it was run: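 β3 intrinsic activity (% activation) measured in membranes from CHO cells transfected with human β3 adrenergic receptor.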
Target sequence in this assay (P13945 whole entry, looked up): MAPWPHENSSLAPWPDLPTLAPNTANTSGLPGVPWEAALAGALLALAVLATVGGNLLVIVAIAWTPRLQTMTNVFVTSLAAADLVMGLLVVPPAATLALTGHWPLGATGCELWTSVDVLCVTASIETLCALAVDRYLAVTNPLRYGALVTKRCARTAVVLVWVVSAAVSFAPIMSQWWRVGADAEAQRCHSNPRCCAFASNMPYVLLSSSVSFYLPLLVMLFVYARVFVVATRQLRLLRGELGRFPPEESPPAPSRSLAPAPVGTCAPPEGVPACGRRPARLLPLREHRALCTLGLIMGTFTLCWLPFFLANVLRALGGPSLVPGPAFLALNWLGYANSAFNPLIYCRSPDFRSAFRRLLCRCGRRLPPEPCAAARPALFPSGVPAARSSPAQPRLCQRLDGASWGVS

[3] = target: T1, Beta-3 adrenergic receptor; experiment: Binding affinity against CHO cells transfected with human beta-3 adrenergic receptor in the presence of [125I]iodocyanopindolol; format: cell-based; how it was run: as §1
Target sequence in this assay (P13945 whole entry): as the sequence (P13945 whole entry, looked up) above

[4] = target: Adrenergic receptor beta; ADRB1 & ADRB3 (Homo sapiens) (UniProt P08588+P13945); experiment: Selectivity measured as the ratio of Ki of Beta-1 Adrenergic receptor to the Ki of Beta-3 Adrenergic receptor; format: protein assay; how it was run: as §1
Sequence of Adrenergic receptor beta; ADRB1 & ADRB3 (Homo sapiens) (P08588 whole entry, looked up): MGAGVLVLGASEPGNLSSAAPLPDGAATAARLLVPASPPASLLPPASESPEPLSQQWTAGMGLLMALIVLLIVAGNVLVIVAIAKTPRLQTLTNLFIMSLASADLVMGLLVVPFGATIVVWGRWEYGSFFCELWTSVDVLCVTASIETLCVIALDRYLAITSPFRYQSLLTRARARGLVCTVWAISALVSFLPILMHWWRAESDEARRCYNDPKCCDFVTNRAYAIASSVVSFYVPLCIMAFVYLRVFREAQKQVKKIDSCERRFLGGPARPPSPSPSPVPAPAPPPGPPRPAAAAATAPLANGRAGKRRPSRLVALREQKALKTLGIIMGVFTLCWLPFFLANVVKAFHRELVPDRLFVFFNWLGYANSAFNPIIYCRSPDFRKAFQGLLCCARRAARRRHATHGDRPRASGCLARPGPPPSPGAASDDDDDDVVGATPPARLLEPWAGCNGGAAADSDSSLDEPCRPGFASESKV
Sequence of Adrenergic receptor beta; ADRB1 & ADRB3 (Homo sapiens) (P13945 whole entry, looked up): as the sequence (P13945 whole entry, looked up) above

[5] = Response of African green monkeys to lipolysis upon iv injection of compound; format: functional; details: Cercopithecidae
How it was run: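 Agonist given iv to ketamine-anesthetized African green monkeys. Lipolysis is read as the rise in non-esterified fatty acids, and the ED50 is given in mg/kg. β3 mediation is checked by co-administration with propranolol 0.1 mg/kg.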

[6] = Response of African green monkeys to iv injection measured as beta-1 margin before onset of tachycardia; format: functional, Cercopithecidae
How it was run: (§2)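 Agonist given iv to ketamine-anesthetized African green monkeys. A β1 event is the onset of tachycardia, and a β2 event is a decrease in serum K+. Margin = dose producing statistically significant onset of the β1 or β2 event ÷ ED50 for lipolysis.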

[7] = Response of African green monkeys to iv injection measured as beta-2 margin before decrease of serum K; format: functional, Cercopithecidae; how it was run: as §2
Cavia porcellus = species on record: Cavia porcellus; experiment: (§3) Intrinsic activity as the acceleration in contraction of spontaneously beating guinea pig atria relative to that induced by isoproterenol; format: functional
[8] = target: Beta-1 adrenergic receptor (Cavia porcellus) (UniProt B0FL73); experiment: as §3; format: functional
Sequence of Beta-1 adrenergic receptor (Cavia porcellus) (B0FL73 1-467): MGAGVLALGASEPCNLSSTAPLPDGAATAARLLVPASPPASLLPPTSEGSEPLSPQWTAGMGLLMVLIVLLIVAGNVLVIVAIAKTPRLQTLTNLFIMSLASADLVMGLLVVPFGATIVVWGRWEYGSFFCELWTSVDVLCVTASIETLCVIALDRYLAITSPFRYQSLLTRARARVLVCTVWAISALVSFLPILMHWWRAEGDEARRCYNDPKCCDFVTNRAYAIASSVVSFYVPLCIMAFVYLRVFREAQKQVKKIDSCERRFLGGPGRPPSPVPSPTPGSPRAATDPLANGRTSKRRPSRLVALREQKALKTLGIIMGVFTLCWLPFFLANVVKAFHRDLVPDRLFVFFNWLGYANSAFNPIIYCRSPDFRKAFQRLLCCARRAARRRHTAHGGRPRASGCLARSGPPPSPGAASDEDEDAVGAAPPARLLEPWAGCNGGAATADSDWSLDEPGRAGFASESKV

| Structure (SMILES) | Selectivity [1] | Intrinsic activity [2] | Ki [3] | Selectivity [4] | ED50 [5] | Ratio of dose [6] | Ratio of dose [7] | Intrinsic activity (Cavia porcellus) | Intrinsic activity [8] |
| --- | --- | --- | --- | --- | --- | --- | --- | --- | --- |
| CCCCCC(Cc1ccccc1)NCC(O)c1ccc(O)c(NS(C)(=O)=O)c1 (stereo unspecified) | 0.5 | 77% | 320 nM | 8 |  |  |  |  |  |
| CS(=O)(=O)Nc1cc([C@@H](O)CNC(c2ccc(OC(F)F)cc2)c2ccc(OC(F)F)cc2)ccc1O | 7 | 77% | 160 nM | 8 | 0.08 mg/kg | >6 | >60 | 24% |  |
| CNC(=O)CCCCC(Cc1ccccc1)NCC(O)c1ccc(O)c(NS(C)(=O)=O)c1 (stereo unspecified) | 0.5 | 104% | 1600 nM | 7 |  |  |  |  |  |
| CS(=O)(=O)Nc1cc(C(O)CNC(Cc2ccccc2)C2CCCCC2)ccc1O (stereo unspecified) | 0.7 | 80% | 4300 nM | 7 |  |  |  |  |  |
| CS(=O)(=O)Nc1cc(C(O)CNC(Cc2ccccc2)Cc2ccccc2)ccc1O (stereo unspecified) | 0.3 |  | 1500 nM | 6 |  |  |  |  |  |
| CS(=O)(=O)Nc1cc(C(O)CNC(Cc2ccccc2)c2ccc(Cl)c(Cl)c2)ccc1O (stereo unspecified) | 1 | 97% | 414 nM | 9 |  |  |  |  |  |
| CC(C)NCC(O)c1ccc(O)c(NS(C)(=O)=O)c1 (stereo unspecified) [SOTERENOL] | 0.6 | 109% | 4100 nM | 2 |  |  |  |  |  |
| COc1ccc(C(Cc2ccccc2)NCC(O)c2ccc(O)c(NS(C)(=O)=O)c2)cc1OC (stereo unspecified) | 8 | 105% | 33 nM | 69 |  |  |  |  |  |
| COc1ccc(C(Cc2ccccc2)NCC(O)c2ccc(O)c(NS(C)(=O)=O)c2)c(OC)c1 (stereo unspecified) | 3 | 102% | 70 nM | 37 |  |  |  |  |  |
| CCC(C)(C)NCC(O)c1ccc(O)c(NS(C)(=O)=O)c1 (stereo unspecified) | 0.03 | 125% | 3700 nM | 0.3 |  |  |  |  |  |
| CC(=O)Nc1ccc(C(NC[C@H](O)c2ccc(O)c(NS(C)(=O)=O)c2)c2ccc(NC(C)=O)cc2)cc1 | 3 | 96% | 300 nM | 17 |  |  |  |  | 88% |
| CS(=O)(=O)Nc1cc(C(O)CNCc2ccccc2)ccc1O (stereo unspecified) | 0.25 |  | 12700 nM | 2 |  |  |  |  |  |
| COc1ccc(CNCC(O)c2ccc(O)c(NS(C)(=O)=O)c2)cc1 (stereo unspecified) | 2 | 95% | 1550 nM | 22 |  |  |  |  |  |
| CS(=O)(=O)Nc1cc(C(O)CN)ccc1O (stereo unspecified) | 0.1 | 93% | 17000 nM | 0.6 |  |  |  |  |  |
| CS(=O)(=O)Nc1cc([C@@H](O)CNC(c2ccc(F)cc2)c2ccc(F)cc2)ccc1O | 2 | 70% | 2800 nM | 3 |  |  |  | 48% |  |
| COCc1ccc(C(NC[C@H](O)c2ccc(O)c(NS(C)(=O)=O)c2)c2ccc(COC)cc2)cc1 | 13 | 78% | 980 nM | 46 |  |  |  |  |  |
| COc1ccc([C@@H](Cc2ccccc2)NC[C@H](O)c2ccc(O)c(NS(C)(=O)=O)c2)cc1OC | 6 | 112% | 11 nM | 63 | 0.03 mg/kg | <3 | 3 |  |  |
| CC(NC[C@H](O)c1ccc(O)c(NS(C)(=O)=O)c1)(c1ccc(OC(F)F)cc1)c1ccc(OC(F)F)cc1 | 2 | 94% | 81 nM | 2 |  |  |  |  |  |
| CN(C)C(=O)c1ccc(C(NC[C@H](O)c2ccc(O)c(NS(C)(=O)=O)c2)c2ccc(C(=O)N(C)C)cc2)cc1 |  | 43% |  |  |  |  |  |  |  |
| COc1cccc(C(Cc2ccccc2)NCC(O)c2ccc(O)c(NS(C)(=O)=O)c2)c1 (stereo unspecified) | 2 | 99% | 230 nM | 16 |  |  |  |  |  |

| Structure (SMILES) | Selectivity [1] | Intrinsic activity [2] | Ki [3] | Selectivity [4] | ED50 [5] | Ratio of dose [6] | Ratio of dose [7] | Intrinsic activity (Cavia porcellus) | Intrinsic activity [8] |
| --- | --- | --- | --- | --- | --- | --- | --- | --- | --- |
| COC(=O)CCCCC(Cc1ccccc1)NCC(O)c1ccc(O)c(NS(C)(=O)=O)c1 (stereo unspecified) | 5 | 89% | 570 nM | 26 |  |  |  |  |  |
| COc1ccc(C(NC[C@H](O)c2ccc(O)c(NS(C)(=O)=O)c2)(C(N)=O)c2ccc(OC)cc2)cc1 | 10 | 106% | 220 nM | 3 |  |  |  |  |  |
| COc1ccc([C@H](Cc2ccccc2)NC[C@H](O)c2ccc(O)c(NS(C)(=O)=O)c2)cc1OC | 6 | 93% | 320 nM | 63 |  |  |  |  |  |
| CS(=O)(=O)Nc1cc(C(O)CNC(CCCCC(=O)O)Cc2ccccc2)ccc1O (stereo unspecified) | 0.3 | 57% | 87000 nM | 1 |  |  |  |  |  |
| COC(=O)COc1ccc(CCNCC(O)c2ccc(O)c(NS(C)(=O)=O)c2)cc1 (stereo unspecified) | 0.01 | 79% | 3300 nM | 0.7 |  |  |  |  |  |
| CS(=O)(=O)Nc1cc(C(O)CNCCc2ccccc2)ccc1O (stereo unspecified) | 0.07 | 91% | 1100 nM | 2 |  |  |  |  |  |
| COc1ccc(CCNCC(O)c2ccc(O)c(NS(C)(=O)=O)c2)cc1OC (stereo unspecified) | 1 | 110% | 550 nM | 4 |  |  |  |  |  |
| CCc1ccc(C(Cc2ccccc2)NCC(O)c2ccc(O)c(NS(C)(=O)=O)c2)cc1CC (stereo unspecified) | 0.5 | 91% | 520 nM | 6 |  |  |  |  |  |
| CS(=O)(=O)Nc1cc(C(O)CNC(Cc2ccccc2)c2ccccc2)ccc1O (stereo unspecified) | 3 |  |  | 15 |  |  |  |  |  |
| CS(=O)(=O)Nc1cc(C(O)CNCCc2ccc(OCC(=O)O)cc2)ccc1O (stereo unspecified) | 0.06 | 77% | 49000 nM | 2 |  |  |  |  |  |
| COc1ccc(C(NC[C@H](O)c2ccc(O)c(NS(C)(=O)=O)c2)c2ccc(OC)cc2)cc1 |  | 100% |  |  |  |  |  | 85% |  |
| CS(=O)(=O)Nc1cc(C(O)CNC(CCCCCO)Cc2ccccc2)ccc1O (stereo unspecified) | 0.5 | 72% | 480 nM | 10 |  |  |  |  |  |
| COc1ccc(C(Cc2ccccc2)NCC(O)c2ccc(O)c(NS(C)(=O)=O)c2)cc1 (stereo unspecified) |  | 99% |  |  |  |  |  |  |  |
| COc1ccc(C(C)(NC[C@H](O)c2ccc(O)c(NS(C)(=O)=O)c2)c2ccc(OC)cc2)cc1 | 8 | 79% | 20 nM | 3 |  |  |  | 79% |  |
| CS(=O)(=O)Nc1cc([C@@H](O)CNC(c2ccccc2)c2ccccc2)ccc1O | 5 | 44% | 5800 nM | 5 |  |  |  |  |  |
| C[C@H](Cc1ccc(OCC(=O)O)cc1)NC[C@H](O)c1cccc(Cl)c1 |  | 67% |  |  |  |  |  |  |  |
| Cc1ccc(C(Cc2ccccc2)NCC(O)c2ccc(O)c(NS(C)(=O)=O)c2)cc1C (stereo unspecified) | 3 | 79% | 133 nM | 43 |  |  |  |  |  |
| CS(=O)(=O)Nc1cc(C(O)CNC23CC4CC(CC(C4)C2)C3)ccc1O (stereo unspecified) | 0.04 | 110% | 11000 nM | 15 |  |  |  |  |  |
| COc1ccc(CCNCC(O)c2ccc(O)c(NS(C)(=O)=O)c2)cc1 (stereo unspecified) | 0.3 | 93% | 480 nM | 4 |  |  |  |  |  |
